Test system: Fibroblast
Experiment: Multiplex assay against human fibroblast
Format: toxicity, cell-based
In short: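 Compound was added to live cells that had been stained at seeding with Hoechst33342, BioTracker Green Microtubule Cytoskeleton Dye, MitoTracker Red and Annexin V Alexa Fluor 680, and imaging followed on a CQ1 microscope at 37°C and 5% CO2. CellPathfinder machine-learning gating divided cells into Hoechst high-intensity objects or normal cells, normal cells into healthy, pyknosed or fragmented nuclei, and pyknosed cells into mitotic or apoptotic. Tubulin, mitochondrial-mass and membrane-permeability phenotypes are per cents of healthy-nucleus cells.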

[1] = 12 h, 1 µM, compound concentration 1 uM, replicate 1
[2] = 12 h, 1 µM, compound concentration 1 uM, replicate 2
[3] = 12 h, 10 µM, compound concentration 10 uM, replicate 1
[4] = 12 h, 10 µM, compound concentration 10 uM, replicate 2
[5] = 24 h, 1 µM, compound concentration 1 uM, replicate 1
[6] = 24 h, 1 µM, compound concentration 1 uM, replicate 2
[7] = 24 h, 10 µM, compound concentration 10 uM, replicate 1
[8] = 24 h, 10 µM, compound concentration 10 uM, replicate 2
[9] = 48 h, 1 µM, compound concentration 1 uM, replicate 1
[10] = 48 h, 1 µM, compound concentration 1 uM, replicate 2
[11] = 48 h, 10 µM, compound concentration 10 uM, replicate 1
[12] = 48 h, 10 µM, compound concentration 10 uM, replicate 2

For `S=C(NCCCc1c[nH]cn1)NCCCN(Cc1ccc(Cl)c(Cl)c1)c1ccc(Br)cn1`, the “Population Apoptotic (%)” value [1] was 40%, the “Population Fragmented Nuclei (%)” value [1] was 13% and the “Population Healthy Nuclei (%)” value [1] was 71%. For the same compound, the “Population Hoechst High Intensity Objects (%)” value [1] was 5%, the “Population Membrane Permeable-Phenotype (%)” value [1] was 1% and the “Population Mitochondria Different-Phenotype (%)” value [1] was 5%. For the same compound, the “Population Mitotic Cells (%)” value [1] was 60%, the “Population Normal (%)” value [1] was 94% and the “Population Pyknosed Nuclei (%)” value [1] was 14%. The “Population Tubulin-Different-Phenotype (%)” value [1] was 26%, the “Total Cell Count” value [1] was 142 and the “Population Apoptotic (%)” value [2] was 31%. The “Population Fragmented Nuclei (%)” value [2] was 30%, the “Population Healthy Nuclei (%)” value [2] was 50% and the “Population Hoechst High Intensity Objects (%)” value [2] was 4%. For the same compound, the “Population Membrane Permeable-Phenotype (%)” value [2] was 5%, the “Population Mitochondria Different-Phenotype (%)” value [2] was 6% and the “Population Mitotic Cells (%)” value [2] was 68%. The “Population Normal (%)” value [2] was 95%, the “Population Pyknosed Nuclei (%)” value [2] was 18% and the “Population Tubulin-Different-Phenotype (%)” value [2] was 37%. For the same compound, the “Total Cell Count” value [2] was 181, the “Population Apoptotic (%)” value [3] was 47% and the “Population Fragmented Nuclei (%)” value [3] was 27%. For the same compound, the “Population Healthy Nuclei (%)” value [3] was 56%, the “Population Hoechst High Intensity Objects (%)” value [3] was 3% and the “Population Membrane Permeable-Phenotype (%)” value [3] was 0%. The “Population Mitochondria Different-Phenotype (%)” value [3] was 15%, the “Population Mitotic Cells (%)” value [3] was 52% and the “Population Normal (%)” value [3] was 96%. For the same compound, the “Population Pyknosed Nuclei (%)” value [3] was 16%, the “Population Tubulin-Different-Phenotype (%)” value [3] was 89% and the “Total Cell Count” value [3] was 220. The “Population Apoptotic (%)” value [4] was 52%, the “Population Fragmented Nuclei (%)” value [4] was 34% and the “Population Healthy Nuclei (%)” value [4] was 53%. For the same compound, the “Population Hoechst High Intensity Objects (%)” value [4] was 5%, the “Population Mitochondria Different-Phenotype (%)” value [4] was 10% and the “Population Mitotic Cells (%)” value [4] was 47%. The “Population Normal (%)” value [4] was 94%, the “Population Pyknosed Nuclei (%)” value [4] was 12% and the “Total Cell Count” value [4] was 279. For the same compound, the “Population Apoptotic (%)” value [5] was 69%, the “Population Fragmented Nuclei (%)” value [5] was 15% and the “Population Healthy Nuclei (%)” value [5] was 74%. For the same compound, the “Population Hoechst High Intensity Objects (%)” value [5] was 4%, the “Population Membrane Permeable-Phenotype (%)” value [5] was 2% and the “Population Mitochondria Different-Phenotype (%)” value [5] was 2%. For the same compound, the “Population Mitotic Cells (%)” value [5] was 30%, the “Population Normal (%)” value [5] was 95% and the “Population Pyknosed Nuclei (%)” value [5] was 9%. For the same compound, the “Population Tubulin-Different-Phenotype (%)” value [5] was 28%, the “Total Cell Count” value [5] was 137 and the “Population Apoptotic (%)” value [6] was 23%. For the same compound, the “Population Fragmented Nuclei (%)” value [6] was 30%, the “Population Healthy Nuclei (%)” value [6] was 57% and the “Population Hoechst High Intensity Objects (%)” value [6] was 1%. The “Population Mitochondria Different-Phenotype (%)” value [6] was 6%, the “Population Mitotic Cells (%)” value [6] was 76% and the “Population Normal (%)” value [6] was 98%. The “Population Pyknosed Nuclei (%)” value [6] was 11%, the “Population Tubulin-Different-Phenotype (%)” value [6] was 42% and the “Total Cell Count” value [6] was 183. For the same compound, the “Population Apoptotic (%)” value [7] was 66%, the “Population Fragmented Nuclei (%)” value [7] was 22% and the “Population Healthy Nuclei (%)” value [7] was 61%. For the same compound, the “Population Hoechst High Intensity Objects (%)” value [7] was 1%, the “Population Membrane Permeable-Phenotype (%)” value [7] was 0% and the “Population Mitochondria Different-Phenotype (%)” value [7] was 19%. The “Population Mitotic Cells (%)” value [7] was 33%, the “Population Normal (%)” value [7] was 98% and the “Population Pyknosed Nuclei (%)” value [7] was 15%. The “Population Tubulin-Different-Phenotype (%)” value [7] was 93%, the “Total Cell Count” value [7] was 214 and the “Population Apoptotic (%)” value [8] was 61%. For the same compound, the “Population Fragmented Nuclei (%)” value [8] was 27%, the “Population Healthy Nuclei (%)” value [8] was 59% and the “Population Hoechst High Intensity Objects (%)” value [8] was 4%. The “Population Membrane Permeable-Phenotype (%)” value [8] was 2%, the “Population Mitochondria Different-Phenotype (%)” value [8] was 7% and the “Population Mitotic Cells (%)” value [8] was 38%. For the same compound, the “Population Normal (%)” value [8] was 95%, the “Population Pyknosed Nuclei (%)” value [8] was 13% and the “Population Tubulin-Different-Phenotype (%)” value [8] was 95%. For the same compound, the “Total Cell Count” value [8] was 248, the “Population Apoptotic (%)” value [9] was 75% and the “Population Fragmented Nuclei (%)” value [9] was 27%. For the same compound, the “Population Healthy Nuclei (%)” value [9] was 67%, the “Population Hoechst High Intensity Objects (%)” value [9] was 3% and the “Population Membrane Permeable-Phenotype (%)” value [9] was 0%. The “Population Mitochondria Different-Phenotype (%)” value [9] was 0%, the “Population Mitotic Cells (%)” value [9] was 25% and the “Population Normal (%)” value [9] was 96%. The “Population Pyknosed Nuclei (%)” value [9] was 5%, the “Population Tubulin-Different-Phenotype (%)” value [9] was 24% and the “Total Cell Count” value [9] was 156. For the same compound, the “Population Apoptotic (%)” value [10] was 35%, the “Population Fragmented Nuclei (%)” value [10] was 30% and the “Population Healthy Nuclei (%)” value [10] was 59%. For the same compound, the “Population Hoechst High Intensity Objects (%)” value [10] was 4%, the “Population Membrane Permeable-Phenotype (%)” value [10] was 5% and the “Population Mitochondria Different-Phenotype (%)” value [10] was 3%. For the same compound, the “Population Mitotic Cells (%)” value [10] was 64%, the “Population Normal (%)” value [10] was 95% and the “Population Pyknosed Nuclei (%)” value [10] was 10%. The “Population Tubulin-Different-Phenotype (%)” value [10] was 36%, the “Total Cell Count” value [10] was 178 and the “Population Apoptotic (%)” value [11] was 62%. The “Population Fragmented Nuclei (%)” value [11] was 27%, the “Population Healthy Nuclei (%)” value [11] was 59% and the “Population Hoechst High Intensity Objects (%)” value [11] was 6%. The “Population Membrane Permeable-Phenotype (%)” value [11] was 0%, the “Population Mitochondria Different-Phenotype (%)” value [11] was 7% and the “Population Mitotic Cells (%)” value [11] was 37%. The “Population Normal (%)” value [11] was 93%, the “Population Pyknosed Nuclei (%)” value [11] was 12% and the “Population Tubulin-Different-Phenotype (%)” value [11] was 91%. The “Total Cell Count” value [11] was 230, the “Population Apoptotic (%)” value [12] was 63% and the “Population Fragmented Nuclei (%)” value [12] was 31%. The “Population Healthy Nuclei (%)” value [12] was 60%, the “Population Hoechst High Intensity Objects (%)” value [12] was 5% and the “Population Mitochondria Different-Phenotype (%)” value [12] was 1%. The “Population Mitotic Cells (%)” value [12] was 36%, the “Population Normal (%)” value [12] was 94% and the “Population Pyknosed Nuclei (%)” value [12] was 7%. The “Population Tubulin-Different-Phenotype (%)” value [12] was 86% and the “Total Cell Count” value [12] was 293.

— ChEMBL document CHEMBL5058577, “EUbOPEN Chemogenomics Library 2 (Multiplex)” (2022)
